{"source": "ChEMBL document CHEMBL4028911", "about": "“Discovery of a Small-Molecule Bromodomain-Containing Protein 4 (BRD4) Inhibitor That Induces AMP-Activated Protein Kinase-Modulated Autophagy-Associated Cell Death in Breast Cancer” (J Med Chem, 2017)", "key": {"[1]": {"system": "MCF7", "test": "Effect on AKT expression in human MCF7 cells at 1.5 uM measured up to 36 hrs by Western blot analysis", "format": "ADME, cell-based", "conditions": "mcf7, 36 h", "procedure,_shortened": "(§1)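 MCF-7 (1.5 µM) or MDA-MB-231 (3 µM) cells treated for indicated times. Adherent and floating cells lysed in RIPA with 1 mM PMSF, 4°C for 1 h. Equal protein run on 10-15% SDS-PAGE, transferred to PVDF, blocked with milk or BSA, probed with primary then HRP secondary antibodies, ECL detection; β-actin as loading control.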"}, "[2]": {"biological_target": "T1, Bromodomain-containing protein 4 (Homo sapiens, UniProt O60885)", "test": "Inhibition of BRD4 in human MDA-MB-231 cells assessed as reduction in FIP200 protein expression at 3 uM up to 36 hrs by Western blot analysis", "format": "cell-based", "procedure,_shortened": "(§2)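 MCF-7 (1.5 μM) or MDA-MB-231 (3 μM) cells treated for indicated times. Adherent and floating cells lysed in RIPA with 1 mM PMSF. Equal protein run on 10-15% SDS-PAGE, blotted to PVDF, blocked in milk or BSA, HRP/ECL detection. β-actin loading control.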"}, "[3]": {"system": "MDA-MB-231", "test": "Inhibition of BRD4 protein expression in human MDA-MB-231 cells at 3 uM measured up to 36 hrs by Western blot analysis", "format": "functional, cell-based", "procedure,_shortened": "as §2"}, "[4]": {"system": "MDA-MB-231", "test": "Induction of autophagy in human MDA-MB-231 cells assessed as LC3 lipidation at 3 uM in presence of ATG5 siRNA by Western blot analysis", "format": "functional, cell-based"}, "[5]": {"system": "MCF7", "test": "Antitumor activity against human MCF7 cells xenografted in nude BALB/c mouse assessed as reduction in tumor weight at 25 to 100 mg/kg, ig administered once a day for 24 days measured every 3 days relative to control", "format": "functional, organism-based", "procedure,_shortened": "(§3)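 Female BALB/c nude mice, 6-8 weeks, 20-22 g, injected subcutaneously with 5×10^6 MCF-7 or MDA-MB-231 cells. At 100 mm³ tumor volume (V = L×W²/2), split into four groups: 25, 50 or 100 mg/kg intragastric once daily for 24 or 27 days, or vehicle. Tumor volume and body weight measured every 3 days; tumors excised and weighed at end. MCF-7 n=7, MDA-MB-231 n=6 per group.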"}, "[6]": {"system": "MDA-MB-231", "test": "Induction of autophagy in GFP-LC3 fused human MDA-MB-231 cells assessed as increase in LC3 puncta at 3 uM by fluorescence microscopy", "format": "functional, cell-based", "procedure,_shortened": "(§4)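 MCF-7 or MDA-MB-231 cells transfected with eGFP-LC3 plasmid, then treated with 1.5 or 3 µM respectively for 24 h. LC3 puncta viewed by fluorescence microscopy.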"}, "[7]": {"biological_target": "T1, Bromodomain-containing protein 4", "test": "Inhibition of BRD4 in human MCF7 cells assessed as increase in ULK1 phosphorylation at ser317 at 1.5 uM up to 36 hrs by Western blot analysis", "format": "cell-based", "procedure,_shortened": "as §2"}, "[8]": {"system": "MCF7", "test": "Induction of autophagy in human MCF7 cells assessed as assessed as cytoplasmic vacuolization", "format": "functional, cell-based"}, "[9]": {"system": "Mus musculus", "test": "Toxicity in BALB/c mouse xenografted with human MCF7 cells assessed as effect on body weight at 25 to 100 mg/kg, ig administered once a day for 24 days measured every 3 days", "format": "organism-based", "conditions": "in vivo, po", "procedure,_shortened": "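Female BALB/c nude mice (6-8 weeks, 20-22 g) with subcutaneous MCF-7 or MDA-MB-231 xenografts (5×10^6 cells). At 100 mm3, given 25, 50 or 100 mg/kg intragastrically once daily, or vehicle, for 24 or 27 days. Body weight recorded every 3 days. MCF-7 n=7, MDA-MB-231 n=6 per group.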"}, "[10]": {"biological_target": "T1, Bromodomain-containing protein 4", "test": "Inhibition of BRD4 in human MCF7 cells assessed as reduction in ATG13 protein expression at 1.5 uM up to 36 hrs by Western blot analysis", "format": "cell-based", "procedure,_shortened": "as §2"}, "[11]": {"system": "MCF7", "test": "Antitumor activity against human MCF7 cells xenografted in ig dosed nude BALB/c mouse assessed as tumor growth inhibition administered once a day for 24 days measured every 3 days relative to control", "format": "functional, organism-based", "procedure,_shortened": "as §3"}, "[12]": {"biological_target": "T1, Bromodomain-containing protein 4", "test": "Inhibition of BRD4 in human MCF7 cells assessed as increase in ATG13 phosphorylation at ser318 at 1.5 uM up to 36 hrs by Western blot analysis", "format": "cell-based", "procedure,_shortened": "as §2"}, "[13]": {"system": "Mus musculus", "test": "Induction of cleavage of caspase-3 in BALB/c mouse xenografted with human MCF7 cells at 100 mg/kg, ig administered once a day for 24 days by Western blot analysis", "format": "functional, organism-based", "procedure,_shortened": "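Female BALB/c nude mice (6-8 weeks) given 5×10^6 MCF-7 or MDA-MB-231 cells subcutaneously. At 100 mm3 tumours, dosed intragastrically once daily (25, 50, 100 mg/kg, or vehicle) for 24 or 27 days. Excised tumours lysed and probed by western blot for caspase-3 cleavage.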"}, "[14]": {"system": "MCF7", "test": "Induction of autophagy in human MCF7 cells assessed as reduction in cell viability at 1.5 uM administered at 1 hr post […] addition by MTT assay", "format": "functional, cell-based", "procedure,_shortened": "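MCF-7 cells pretreated with 3-MA (1 mM) for 1 h, then given 1.5 µM. Viability read by MTT: 4 h incubation with MTT, formazan dissolved in DMSO, absorbance at 570 nm.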"}, "[15]": {"biological_target": "T1, Bromodomain-containing protein 4", "test": "Inhibition of BRD4 in human MCF7 cells assessed as induction of AMPKalpha phosphorylation at thr172 at 1.5 uM in presence of ATG5 siRNA by Western blot analysis", "format": "cell-based", "procedure,_shortened": "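Cells given 50 nM ATG5 or negative-control siRNA (Lipofectamine RNAiMAX) and used 48 h later, then exposed to 1.5 μM (MCF-7) or 3 μM (MDA-MB-231). p-AMPKα analysed by western blot with β-actin loading control.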"}, "[16]": {"system": "MCF7", "test": "Induction of autophagy in human MCF7 cells assessed as induction of autophagic vacuoles at 1.5 uM by MDC-based fluorescence microscopy", "format": "functional, cell-based", "procedure,_shortened": "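MCF-7 cells treated with 1.5 µM for indicated times. Stained with 0.05 mM monodansylcadaverine and autophagic vacuoles observed by fluorescence microscopy.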"}, "[17]": {"system": "MDA-MB-231", "test": "Induction of autophagy in human MDA-MB-231 cells assessed as downregulation of p62/SQSTM1 expression at 3 uM measured up to 36 hrs by Western blot analysis", "format": "functional, cell-based", "procedure,_shortened": "as §1"}, "[18]": {"biological_target": "T1, Bromodomain-containing protein 4", "test": "Inhibition of BRD4 in human MDA-MB-231 cells assessed as reduction in ULK1 protein expression at 3 uM up to 36 hrs by Western blot analysis", "format": "cell-based", "procedure,_shortened": "as §2"}, "[19]": {"biological_target": "T1, Bromodomain-containing protein 4", "test": "Inhibition of BRD4 in human MDA-MB-231 cells assessed as downregulation of c-Myc expression at 3 uM measured up to 36 hrs by Western blot analysis", "format": "cell-based", "procedure,_shortened": "as §2"}, "[20]": {"system": "MCF7", "test": "Antitumor activity against human MCF7 cells xenografted in nude BALB/c mouse assessed as tumor growth inhibition at 25 to 100 mg/kg, ig administered once a day for 24 days measured every 3 days relative to control", "format": "functional", "procedure,_shortened": "as §3"}, "[21]": {"system": "MCF7", "test": "Inhibition of BRD4 protein expression in human MCF7 cells at 1.5 uM measured up to 36 hrs by Western blot analysis", "format": "functional, cell-based", "procedure,_shortened": "as §2"}, "[22]": {"system": "MCF7", "test": "Induction of autophagy in GFP-LC3 fused human MCF7 cells assessed as increase in LC3 puncta at 1.5 uM by fluorescence microscopy", "format": "functional, cell-based", "procedure,_shortened": "as §4"}, "[23]": {"system": "MCF7", "test": "Induction of autophagy in human MCF7 cells assessed as LC3 lipidation at 1.5 uM in presence of ATG5 siRNA by Western blot analysis", "format": "functional, cell-based"}}, "note": "Calls of active or inactive are those of the source. The calls are words filed in the database; no cut-off is given here.", "data": [{"smiles": "Cc1cc(-c2nc3sc4c(c3c(=O)[nH]2)CCN(C)C4)cc(C)c1O", "values": [{"measurement": "Activity", "setting": "[1]", "value": "Non-Toxic"}, {"measurement": "inhibition", "setting": "[2]", "value": "Active"}, {"measurement": "inhibition", "setting": "[3]", "value": "Active"}, {"measurement": "Activity", "setting": "[4]", "value": "inactive"}, {"measurement": "Activity", "setting": "[5]", "value": "Active"}, {"measurement": "Activity", "setting": "[6]", "value": "Active"}, {"measurement": "inhibition", "setting": "[7]", "value": "Active"}, {"measurement": "Activity", "setting": "[8]", "value": "Active"}, {"measurement": "Activity", "setting": "[9]", "value": "Non-Toxic"}, {"measurement": "inhibition", "setting": "[10]", "value": "Active"}, {"measurement": "TGI", "setting": "[11]", "value": "Dose-dependent effect"}, {"measurement": "inhibition", "setting": "[12]", "value": "Active"}, {"measurement": "Activity", "setting": "[13]", "value": "Active"}, {"measurement": "Activity", "setting": "[14]", "value": "inactive"}, {"measurement": "inhibition", "setting": "[15]", "value": "Active"}, {"measurement": "Activity", "setting": "[16]", "value": "Active"}, {"measurement": "Activity", "setting": "[17]", "value": "Active"}, {"measurement": "inhibition", "setting": "[18]", "value": "Active"}, {"measurement": "inhibition", "setting": "[19]", "value": "Active"}, {"measurement": "TGI", "setting": "[20]", "value": 80, "unit": "%"}, {"measurement": "inhibition", "setting": "[21]", "value": "Active"}, {"measurement": "Activity", "setting": "[22]", "value": "Active"}, {"measurement": "Activity", "setting": "[23]", "value": "inactive"}]}]}
